Bioassay records deposited in PubChem BioAssay by several laboratories.
STAT1 act = STAT1 signaling activators, primary screen, cell-based, HTS, luciferase reporter. activation (% of control), % at 5.5 µM. NIH 3T3 STAT1-luciferase reporter, IFN-gamma, luminescence; 100% = IFN-gamma alone, no compound. actives 2.6% (n = 200,000);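 active = activation above the screen-wide mean activation plus 3 SD, cut at about 130% in these data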;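 note: raw ratio to IFN-gamma control signal so 100% means no change and 0% no light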
APP 5'UTR act = activators of APP 5'UTR luciferase reporter, primary screen, SH-SY5Y cells; actives 1% (n = 190,000); activation, % at 2 µM; SH-SY5Y APP 5'UTR luciferase reporter, luminescence; zero percent = DMSO vehicle wells;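 active = activation above a set limit, based on mean plus 3 SD of controls, cut at about 140% in these data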
FLuc inh counter = firefly luciferase enzyme inhibitors, primary screen, artefact control for luciferase-based inhibitor screens, biochemical, luminescence, ATPLite | 10 min | Luciferin 4-monooxygenase (Photinus pyralis), P08659 | actives 1.5% (n = 200,000) | inhibition, % at 10 µM | AID 1006, 2008;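 active = inhibition above about 50% when tested at 10 µM, limit read from the data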
Target sequence (P08659 whole entry, looked up): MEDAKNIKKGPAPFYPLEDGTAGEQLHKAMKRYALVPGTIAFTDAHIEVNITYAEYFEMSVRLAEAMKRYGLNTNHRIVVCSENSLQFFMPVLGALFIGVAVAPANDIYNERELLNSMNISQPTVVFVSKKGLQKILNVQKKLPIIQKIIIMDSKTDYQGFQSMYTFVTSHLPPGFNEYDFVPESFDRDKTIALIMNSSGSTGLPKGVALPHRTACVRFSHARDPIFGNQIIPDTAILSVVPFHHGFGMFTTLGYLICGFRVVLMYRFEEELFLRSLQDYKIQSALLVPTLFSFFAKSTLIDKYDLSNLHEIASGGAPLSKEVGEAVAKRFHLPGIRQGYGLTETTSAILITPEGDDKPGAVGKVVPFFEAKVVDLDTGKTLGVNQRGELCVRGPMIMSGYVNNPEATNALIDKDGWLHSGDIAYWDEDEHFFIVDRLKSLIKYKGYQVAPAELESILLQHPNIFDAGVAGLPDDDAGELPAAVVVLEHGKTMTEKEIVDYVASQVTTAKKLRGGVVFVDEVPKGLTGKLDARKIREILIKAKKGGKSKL
FLuc stim CS = FLuc activators, initial screening, artefact control for FLuc-dependent activation tests, biochemical, ATPlite luminescence; Luciferin 4-monooxygenase (Photinus pyralis), P08659; ATPlite luciferase biochemical, 10 min; 0 = ATP-free wells, 1 = DMSO control; activation factor at 10 µM; 200,000 tested, under 10 active; AID 1027, 2008;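 active = luciferase activation factor, scaled between plate controls, of at least 2 with compound at 10 µM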
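System: cell-free luciferase reagent; medium: PBS as buffer for the ATP substrate; doses: test compounds dosed from 2 mM stocks in 100% DMSO; incubation: 10 min, room temperature; measured by: luminescence from luciferase reaction; read-out: luciferase activation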
sdo1 growth = growth rescue of sdo1-depleted yeast, primary screen, S. cerevisiae, bone marrow failure model. actives 0.21% (n = 140,000). z-score at 10 µM. S. cerevisiae sdo1-depleted JHY4D growth rescue, OD600 30 h; hits give high values; pdr5 snq2 efflux-pump mutant strain;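 active = z-score above 3 at both the 24 hr and the 30 hr optical density reads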;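 note: z-score against mean and SD of all compound wells on the same plate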
NF-kB neuron act = activators of NF-kB expression in neurons, primary screen, cell-based, HTS | human neuronal cells, NF-kB reporter expression; hits give high values | AID 1239, 2008 | actives 1.6% (n = 190,000) | fold change at 12.5 µM; in the data active = fold change above about 3.3
* hit, by the source's call; / = no result shown. In the library only some 4.3% were active in any assay of this set; here they are far more common.

SMILES	STAT1 act	APP 5'UTR act	FLuc inh counter	FLuc stim CS	sdo1 growth	NF-kB neuron act
COc1ccc(-c2cc3nc(C)cc(NCCO)n3n2)cc1	105	-3	23	0.8	0.58	1.9
O=C(CCl)Nc1ccc2c(c1)OCO2	96	-3	0	1	/	1.6
O=C(/C=C/Nc1cccc([N+](=O)[O-])c1)c1ccco1	128	43	/	/	/	/
N/C(=N\OC(=O)c1cccc(Br)c1)c1ccccc1	127	-4	90*	0.1	-2.2	5.3*
O=C1/C(=C\c2ccc(Br)o2)Cc2ccccc21	109	26	19	0.8	-1.8	1.6
Nc1nc2ccccc2n1C(=O)c1ccccc1	73	161*	90*	0.1	/	3.2
CCCC(O)(CCC)C(=O)NN(C(=O)CCl)c1ccccc1	104	-1	-4	1	0.07	7.2*
COC(=O)c1cnn(-c2nc(OC)cc(OC)n2)c1C	97	4	-5	1.1	1.6	1.3
CC(=O)Oc1ccc2c(c1)C(=O)c1ccccc1CO2	100	8	66*	0.3	0.36	1.3
COc1cc(/C=C/c2cc(C(=O)O)c3ccccc3n2)cc(OC)c1O	101	-12	38	0.6	/	0.94
C=CCNC(=O)/C(C#N)=C/c1ccc2c(c1)OCCO2	98	17	50*	0.5	/	1.3
Cc1ccc2nc(SCC(=O)N3CCN(C(=O)c4ccco4)CC3)[nH]c2c1	120	-7	2	1	1	1.1
CSc1nc(N)nc(-c2cccs2)c1C#N	106	13	-5	1	1.3	1.2
Cc1ccc(CN=c2c([N+](=O)[O-])nn(-c3ccc(Cl)cc3)n2O)cc1	140*	11	4	1	/	1.2
Oc1ccc(-c2nccc(-c3cccs3)n2)cc1	141*	83	5	0.9	-2.1	2.9
CC(=O)Nc1cccc(C(=O)N/N=C/c2ccc(F)cc2)c1	128	50	36	0.6	1.1	1.1
CC(C)NC(=O)c1cc(-c2cccs2)on1	122	62	8	0.9	0.65	4*
COc1ccc(S(=O)(=O)N2c3cc(Cl)ccc3Oc3nc4ccccc4nc32)cc1	95	17	-4	1	-0.53	3.6*
CCOC(=O)c1cc(C)sc1NC(=O)c1ccc(Cl)s1	100	-6	-4	1	-1	0.92
Cc1cccc(-c2noc(CN(C(=O)c3ccc4c(c3)OCO4)C(C)C)n2)c1	101	-2	0	1	-0.52	1
O=C(CCSCCC(=O)NCCN1CCOCC1)NCCN1CCOCC1	96	-4	0	1	0.83	1.4
CC(C)(C)C(=O)Nc1ccccc1C(=O)OCC(=O)c1ccc2c(c1)OCCO2	97	24	22	0.8	-0.27	0.67
COc1cccc(C(=O)Nc2ccccc2)c1	117	45	17	0.8	0.16	2
O=C(COC(=O)c1c[nH]c(=O)[nH]c1=O)Nc1ccccc1	104	14	-6	1.1	/	1.4
N=c1c(C(=O)NCc2ccco2)cc2c(=O)n3ccccc3nc2n1Cc1ccccc1	111	2	-6	1.1	0.38	1.1
SMILES	STAT1 act	APP 5'UTR act	FLuc inh counter	FLuc stim CS	sdo1 growth	NF-kB neuron act
COc1cccc(C(=O)O/N=C(\N)c2ccncc2)c1	139*	106	89*	0.1	1	2.5
COc1ccc(/C=C(\C#N)C(=O)OCC(=O)NCc2ccc(Cl)cc2)cc1	102	-10	-7	1.1	0.7	1.1
Cc1ccnc(NC(=S)NC(=O)/C=C/c2ccco2)c1	144*	86	39	0.6	-0.64	2.4
CC(=O)c1cnc2c(-c3ccc(Cl)cc3)cnn2c1C	126	7	-1	1	-1.3	1.7
CC(CNC(=S)Nc1cc(F)cc(F)c1)CSc1ccc(Cl)cc1 (configuration not stated)	95	29	-1	1	/	1
Cc1cccc(-n2ncc3c(N4CC(C)CC(C)C4)ncnc32)c1 (configuration not stated)	133*	/	19	0.8	-2	2.3
CC(C)c1nnc(NC(=O)c2ccc(N3C(=O)CCC3=O)cc2)s1	136*	5	0	1	0.24	1.9
CC(Oc1ccc(Cl)cc1)C(=O)NNC(=S)NC(=O)c1ccco1 (configuration not stated)	98	-2	-5	1.1	-2	0.6
Nc1n[nH]c(=S)n1/N=C1/C(=O)Nc2ccccc21	103	21	70*	0.3	/	1.2
CC1=CC(C)C2(CO)COC(c3cccnc3)C1C2C (configuration not stated)	96	-15	-1	1	0.18	1.1
Cc1ccc(NC(=O)c2ccc(Cl)nc2)cc1	131*	-3	9	0.9	/	2.2
CC(C)c1cc(C(=O)Nc2ccc3c(c2)OCO3)no1	116	145*	45	0.5	-0.18	6.4*
Cc1cc(N2C(=O)CC(N3CCN(C(c4ccccc4)c4ccccc4)CC3)C2=O)no1 (configuration not stated)	89	-32	-2	1	-0.44	1.1
COc1cccc(/C(N)=N/OC(=O)Cc2ccccc2[N+](=O)[O-])c1	130*	13	-1	1	/	1.5
Cc1ccc(NC(=O)/C(C#N)=C/c2ccsc2)c(C)c1	137*	-3	5	0.9	-0.94	1.7
NS(=O)(=O)c1ccc(CCNC(=O)/C=C/c2cccc([N+](=O)[O-])c2)cc1	92	10	-6	1.1	/	1.2
Cc1ccccc1-n1c(C)cc(/C=C(\C#N)C(=O)NCC2CCCO2)c1C (configuration not stated)	149*	123	75*	0.2	-1.1	1.1
O=C1NCC(COc2ccc(Cl)cc2)O1 (configuration not stated)	94	-3	-2	1	/	1
CCc1ccc2nc(NC(=O)c3cc(C)on3)sc2c1	133*	82	44	0.6	-0.26	3.5*
COc1ccc(-n2c(C)cc(/C=C3\C(=O)NN(c4ccccc4)C3=O)c2C)cc1	104	34	55*	0.4	0	1.5
O=C(CSc1nccn1-c1ncc(C(F)(F)F)cc1Cl)c1ccc(Cl)cc1	133*	-12	-1	1	-0.97	0.67
CCOC(=O)NC(c1ccc(C(C)C)cc1)C(Cl)(Cl)Cl (configuration not stated)	93	14	-4	1	-0.09	1.2
Cc1ccc(OCC(=O)NCc2ccccn2)c(Br)c1	141*	30	8	0.9	-0.19	2.1
Cc1ccc(-c2cnc3c(Cl)c(C)nn3c2)cc1	90	244*	58*	0.4	/	6.5*
COc1ccc(-c2nc(-c3cccc(C)c3)no2)cc1OC	138*	3	0	1	-0.86	2.8
O=C1CC(Cc2ccccc2)C(=O)N1Cc1ccco1 (configuration not stated)	97	2	87*	0.1	-0.5	0.98
